Series [1] can be described thus: Cytotoxicity against human HEK293T cells assessed as cell viability at 60 uM after 24 hrs by MTT assay relative to control. Format: cell-based, HEK-293T. Particulars: read-out: Activity. Put shortly: (§1)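 Vero and HEK-293T normal cells (1 × 10^4 per well) exposed 24 h to 0, 15, 30, 45, 60 μM at 37 °C, 5% CO2, triplicate; MTT added 3 h; viability relative to vehicle control (0.15% ethanol).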

The nature of series [2]: Cytotoxicity against african green monkey Vero cells assessed as cell viability at 60 uM after 24 hrs by MTT assay relative to control. Format: cell-based. The following applies: chlorocebus sabaeus, read-out: Activity. The essentials:
as §1
(In general: Tetrazolium assays rely on reduction of a dye to a coloured formazan, in cell work by metabolically active cells.)

In series [3] the test system is PANC-1. The series can be described thus: Induction of apoptosis in human PANC1 cells assessed as procaspase-9 cleavage at 25 uM after 24 hrs by Western blot analysis. Format: functional, cell-based. Put shortly:
(§2)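 Cells (1.5 × 10^6) exposed 24 h to compound (25 or 50 μM). 50 μg protein per lane resolved on 10% SDS-PAGE and transferred to nitrocellulose. Membrane blocked in 2% TBS-BSA, then probed with primary antibody overnight at 4 °C and HRP secondary. Detection by ECL, with β-actin as loading control. Untreated control run in parallel.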
A general note: In western blotting, separated proteins are transferred to a membrane and probed.

The test system of series [4] is T98G. The series is described as follows: Induction of apoptosis in human T98G cells assessed as procaspase-7 cleavage at 25 uM after 24 hrs by Western blot analysis. The format is functional, cell-based. Put shortly: as §2
Series [5] deals with PANC-1. The series can be described thus: Downregulation of total Bid expression in human PANC1 cells at 25 uM after 24 hrs by Western blot analysis. Format: functional, cell-based. The essentials:
(§3)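 Cells (1.5 × 10^6) treated 24 h at 25 or 50 μM; 50 μg protein per lane on 10% SDS-PAGE, nitrocellulose, 2% TBS-BSA block, primary antibody overnight at 4 °C, HRP secondary, ECL detection; β-actin loading control; untreated controls in parallel.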

Series [6] relates to PANC-1. The series is described as follows: Induction of apoptosis in human PANC1 cells assessed as procaspase-8 cleavage at 25 uM after 24 hrs by Western blot analysis. Format: functional, cell-based. Put shortly:
as §3

The test system of series [7] is T98G. The series can be described thus: Induction of apoptosis in human T98G cells assessed as PARP cleavage at 25 uM after 24 hrs by Western blot analysis. Format: functional, cell-based. The essentials:
as §2

A short description of series [8]: Binding affinity to DNA (unknown origin) at 100 uM after 2 hrs by UV-Vis absorption spectroscopic analysis. Put shortly: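 DNA (100 μg/mL; stock 1.0 mg/mL in 50 mM Tris-HCl pH 7.5, 50 mM NaCl) with ligand fixed at 100 μM; incubated at 37 °C, then diluted six-fold; absorbance scanned 220–350 nm at 25 °C, 1 cm quartz cell; 260 nm band monitored.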
Series [9] concerns T98G. The series can be described thus: Downregulation of Bcl-xL expression in human T98G cells at 25 uM after 24 hrs by Western blot analysis. The format is functional, cell-based. The essentials:
as §3

Series [10] relates to T98G. The series can be described thus: Induction of apoptosis in human T98G cells assessed as induction of DNA damage at 20 uM after 24 hrs by comet assay relative to untreated control. Format: functional. The essentials:
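T98G cells (1 × 10^5) treated 24 h with 0 or 20 μM. About 20000 cells embedded in 0.5% low-melting agarose and lysed overnight at 4 °C at pH 10. Alkaline electrophoresis (pH 13) for 30 min at 300 mA at 4 °C, then ethidium bromide staining. Tail length (nucleus centre to tail tip) from ≥20 comets, reported as mean ± SD.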

For another series, the system named is K562. The series can be described thus: Cytotoxicity against human K562 cells assessed as growth inhibition after 24 hrs by MTT assay. Format: functional, cell-based. Put shortly:
(§4)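 Log-phase cells (1 × 10^4 per well) treated 24 h with 0–30 μM at 37 °C, 5% CO2, in triplicate; MTT added for final 3 h; vehicle 0.15% ethanol; IC50 from three separate days, mean ± SE.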

The subject of the next series is HCT-116. The series is described as follows: Cytotoxicity against human HCT116 cells assessed as growth inhibition after 24 hrs by MTT assay. The format is functional, cell-based. Put shortly: as §4
The test system of series [11] is PANC-1. The series is described as follows: Induction of apoptosis in human PANC1 cells assessed as procaspase-7 cleavage at 25 uM after 24 hrs by Western blot analysis. The format is functional, cell-based. Put shortly:
as §3

The test system of series [12] is T98G. The series can be described thus: Cytotoxicity against human T98G cells assessed as growth inhibition after 24 hrs by MTT assay. The format is functional, cell-based. Put shortly:
as §4

The subject of series [13] is PANC-1. The series can be described thus: Cytotoxicity against human PANC1 cells assessed as growth inhibition after 24 hrs by MTT assay. Format: functional, cell-based. Put shortly: as §4
Series [14] concerns T98G. The series is described as follows: Induction of apoptosis in human T98G cells assessed as procaspase-8 cleavage at 25 uM after 24 hrs by Western blot analysis. The format is functional, cell-based. The essentials:
as §2

The test system of the next series is A549. The series can be described thus: Cytotoxicity against human A549 cells assessed as growth inhibition after 24 hrs by MTT assay. The format is functional, cell-based. The essentials:
as §4

Series [15] relates to PANC-1. The series can be described thus: Induction of apoptosis in human PANC1 cells assessed as PARP cleavage at 25 uM after 24 hrs by Western blot analysis. The format is functional, cell-based. The essentials: as §3
Series [16] concerns U-373MG ATCC. The series is described as follows: Cytotoxicity against human U373MG cells assessed as induction of morphological changes at 30 uM after 12 hrs by phase contrast microscopic analysis. The format is functional, cell-based. Put shortly: (§5)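 U373MG glioma cells exposed to 30 μM for 3 or 12 h; shape and density examined by phase contrast microscopy against untreated cells.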

Series [17] relates to PANC-1. The series can be described thus: Downregulation of Bcl-xL expression in human PANC1 cells at 25 uM after 24 hrs by Western blot analysis. The format is functional, cell-based. The essentials:
as §3

Series [18] has as its system T98G. The series can be described thus: Downregulation of total Bid expression in human T98G cells at 25 uM after 24 hrs by Western blot analysis. The format is functional, cell-based. Put shortly: as §3
The test system of series [19] is T98G. The series is described as follows: Induction of apoptosis in human T98G cells assessed as procaspase-9 cleavage at 25 uM after 24 hrs by Western blot analysis. Format: functional, cell-based. Put shortly: as §2
Series [20] in a line: Binding affinity to DNA (unknown origin) assessed as induction of conformational changes at 300 uM after 2 hrs by CD spectrometric analysis. Put shortly: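 DNA at 1000 μg/mL in 50 mM Tris-HCl, pH 7.5, incubated with ligand for 2 h at 37 °C, then CD spectra recorded at 25 °C. Conformational change was judged from the 275 nm band (base stacking) and the 245 nm band (B-conformation).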

The test system of series [21] is U-373MG ATCC. The series can be described thus: Cytotoxicity against human U373MG cells assessed as induction of morphological changes at 30 uM after 3 hrs by phase contrast microscopic analysis. Format: functional, cell-based. Put shortly:
as §5

In series [22] the test system is U-373MG ATCC. The series is described as follows: Cytotoxicity against human U373MG cells assessed as induction of morphological changes at 30 uM up to 24 hrs by phase contrast microscopic analysis. Format: functional, cell-based.
In series [23] the test system is T98G. The series is described as follows: Induction of apoptosis in human T98G cells assessed as procaspase-8 cleavage at 50 uM after 24 hrs by Western blot analysis. The format is functional, cell-based. Put shortly: as §2
Series [24] concerns PANC-1. The series is described as follows: Induction of apoptosis in human PANC1 cells assessed as procaspase-8 cleavage at 50 uM after 24 hrs by Western blot analysis. The format is functional, cell-based. Put shortly:
as §3

Series [25] relates to PANC-1. The series is described as follows: Induction of apoptosis in human PANC1 cells assessed as PARP cleavage at 50 uM after 24 hrs by Western blot analysis. The format is functional, cell-based. Put shortly:
as §3

Series [26] concerns PANC-1. The series can be described thus: Downregulation of Bcl-xL expression in human PANC1 cells at 50 uM after 24 hrs by Western blot analysis. The format is functional, cell-based. The essentials:
as §3

Series [27] concerns T98G. The series is described as follows: Downregulation of Bcl-xL expression in human T98G cells at 50 uM after 24 hrs by Western blot analysis. The format is functional, cell-based. Put shortly:
as §3

For series [28], the system named is T98G. The series can be described thus: Induction of apoptosis in human T98G cells assessed as procaspase-7 cleavage at 50 uM after 24 hrs by Western blot analysis. The format is functional, cell-based. Put shortly: as §2
For series [29], the system named is PANC-1. The series can be described thus: Induction of apoptosis in human PANC1 cells assessed as procaspase-7 cleavage at 50 uM after 24 hrs by Western blot analysis. Format: functional, cell-based. The essentials:
as §3

For series [30], the system named is PANC-1. The series can be described thus: Downregulation of total Bid expression in human PANC1 cells at 50 uM after 24 hrs by Western blot analysis. The format is functional, cell-based. The essentials: as §3
Series [31] has as its system PANC-1. The series can be described thus: Induction of apoptosis in human PANC1 cells assessed as procaspase-9 cleavage at 50 uM after 24 hrs by Western blot analysis. The format is functional, cell-based. Put shortly: as §2
For series [32], the system named is T98G. The series can be described thus: Downregulation of total Bid expression in human T98G cells at 50 uM after 24 hrs by Western blot analysis. The format is functional, cell-based. The essentials:
as §3

Series [33] has as its system T98G. The series is described as follows: Induction of apoptosis in human T98G cells assessed as PARP cleavage at 50 uM after 24 hrs by Western blot analysis. Format: functional, cell-based. The essentials:
as §2

The test system of series [34] is T98G. The series is described as follows: Induction of apoptosis in human T98G cells assessed as procaspase-9 cleavage at 50 uM after 24 hrs by Western blot analysis. Format: functional, cell-based. The essentials:
as §2

Active and inactive are the calls of the source. The rule behind the calls is not given here. A value given as a limit tells only on which side of the number the result lay.

In the case of `CC(C)=CCCC1(C)C=Cc2c(c(C)cc3c2[nH]c2cc(O)ccc23)O1` (stereo not given) [MAHANINE], the viability at 24 h, 60 µM in series [1] is over 65%; in series [2] it was over 85%.

For the molecule `COc1ccc2c(c1)[nH]c1c3c(c(C)cc12)O[C@](C)(CCC=C(C)C)C=C3`, the result in the series on PANC-1 [3], with T98G [4], with PANC-1 [5], with PANC-1 [6], in the series with T98G [7] and in the series with T98G [9] was inactive. Further, the outcome with T98G [10], with PANC-1 [11], in the series with T98G [14], in the series on PANC-1 [15], in the series with U-373MG ATCC [16] and in the series with PANC-1 [17] was inactive. Further, the outcome with T98G [18] and in the series with T98G [19] was inactive. The outcome in series [8] was Active. Besides, the “growth inhibition (GI)” value with K562, in the series with HCT-116, in the series on T98G [12], in the series with PANC-1 [13] and with A549 was “Active” throughout.

Turning to `CC[n+]1c(-c2ccccc2)c2cc(N)ccc2c2ccc(N)cc21`, the result in series [20] was Active.

For the molecule `CC(=O)Oc1ccc2c(c1)[nH]c1c3c(c(C)cc12)O[C@](C)(CCC=C(C)C)C=C3`, the “growth inhibition (GI)” value in the series on K562, with HCT-116, in the series on T98G [12], in the series with PANC-1 [13] and in the series with A549 was “Active” throughout. The result in the series with U-373MG ATCC [21] was inactive. The result with U-373MG ATCC [16] and in the series with U-373MG ATCC [22] was Active.

Regarding `CC(C)=CCC[C@]1(C)C=Cc2c(c(C)cc3c4ccccc4n(C)c23)O1`, the result in the series with T98G [23], in the series with PANC-1 [24], in the series with T98G [10], with PANC-1 [25], in the series with PANC-1 [26] and in the series with T98G [27] was inactive. For the same molecule, the outcome in the series with T98G [28], in the series with PANC-1 [29], in the series with PANC-1 [30], in the series with PANC-1 [31], with T98G [32] and in the series with T98G [33] was inactive. In addition, the result with T98G [34] was inactive. The outcome in series [8] was Active. Moreover, the “growth inhibition (GI)” value in the series on K562, in the series on HCT-116, in the series with T98G [12], with PANC-1 [13] and in the series with A549 was “Active” each time.

Values taken from ChEMBL document CHEMBL2401652 (J Med Chem, 2013).
